Experiments:
A549 = assay: Antiproliferative activity against human A549 cells by MTT assay; format: functional, cell-based
In short: (§1)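 Antiproliferative MTT (microculture tetrazolium) assay run by a previously reported protocol, giving IC50 values. Cell lines came from ATCC: HeLaS3 cervix adenocarcinoma (CCL-2.2), A549 lung carcinoma (CCL-185), HT-29 colorectal adenocarcinoma (HTB-38), and nontumorigenic normal African green monkey kidney Vero (CCL-81).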

HT-29 = assay: Antiproliferative activity against human HT-29 cells by MTT assay; format: functional, cell-based; in short: as §1
Vero = assay: Antiproliferative activity against African green monkey Vero cells by MTT assay; format: cell-based; conditions: Chlorocebus sabaeus; in short: as §1
HeLa S3 = assay: Antiproliferative activity against human HeLaS3 cells by MTT assay; format: functional, cell-based; in short: as §1

Compound	IC50 (A549) [µM]	IC50 (HT-29) [µM]	IC50 (Vero) [µM]	IC50 (HeLa S3) [µM]
CO[C@H]1[C@@H](O)[C@H](O[C@H]2CC[C@@]3(C)[C@H](CC[C@@H]4[C@@H]3CC[C@]3(C)[C@@H](C5=CC(=O)OC5)[C@@H](OC(C)=O)C[C@]43O)C2)O[C@@H](C)[C@@H]1O[C@@H]1O[C@H](CO[C@@H]2O[C@H](CO)[C@@H](O)[C@H](O)[C@H]2O)[C@@H](O)[C@H](O)[C@H]1O	0.6	1.4	4.8	0.4
CO[C@H]1[C@@H](O)[C@H](C)O[C@@H](O[C@H]2CC[C@@]3(C)[C@H](CC[C@@H]4[C@@H]3CC[C@]3(C)[C@@H](C5=CC(=O)OC5)[C@@H](OC(C)=O)C[C@]43O)C2)[C@@H]1OC(C)=O	0.03	0.1	0.3	0.1
CO[C@@H]1[C@@H](O)[C@H](O[C@H]2CC[C@@]3(C)[C@H](CC[C@@H]4[C@@H]3CC[C@]3(C)[C@@H](C5=CC(=O)OC5)[C@@H](OC(C)=O)C[C@]43O)C2)O[C@@H](C)[C@@H]1O[C@@H]1O[C@H](CO[C@@H]2O[C@H](CO)[C@@H](O)[C@H](O)[C@H]2O)[C@@H](O)[C@H](O)[C@H]1O	1.2	1.6	6.9	0.5
CO[C@H]1[C@@H](O)[C@H](O[C@H]2CC[C@@]3(C)[C@H](CC[C@@H]4[C@@H]3CC[C@]3(C)C(C5=CC(=O)OC5)=CC[C@]43O)C2)O[C@@H](C)[C@@H]1O[C@@H]1O[C@H](CO)[C@@H](O)[C@H](O)[C@H]1O	0.3	0.8	2.5	0.7
CO[C@@H]1[C@@H](O[C@@H]2O[C@H](CO)[C@@H](O)[C@H](O)[C@H]2O)[C@H](C)O[C@@H](O[C@H]2CC[C@@]3(C)[C@H](CC[C@@H]4[C@@H]3CC[C@]3(C)C(C5=CC(=O)OC5)=CC[C@]43O)C2)[C@@H]1OC(C)=O	> 10	> 10	> 10	> 10
CO[C@H]1[C@@H](O)[C@H](O[C@H]2CC[C@@]3(C)[C@H](CC[C@@H]4[C@@H]3CC[C@]3(C)[C@@H](C5=CC(=O)OC5)[C@@H](OC(C)=O)C[C@]43O)C2)O[C@@H](C)[C@@H]1O[C@@H]1O[C@H](CO)[C@@H](O)[C@H](O)[C@H]1O	0.1	0.2	0.7	0.2
CO[C@@H]1[C@@H](O[C@@H]2O[C@H](CO)[C@@H](O)[C@H](O)[C@H]2O)[C@H](C)O[C@@H](O[C@H]2CC[C@@]3(C)[C@H](CC[C@@H]4[C@@H]3CC[C@]3(C)[C@@H](C5=CC(=O)OC5)[C@@H](OC(C)=O)C[C@]43O)C2)[C@@H]1OC(C)=O	1.5	1.9	5.8	1.4
CO[C@@H]1[C@@H](O)[C@H](O[C@H]2CC[C@@]3(C)[C@H](CC[C@@H]4[C@@H]3CC[C@]3(C)[C@@H](C5=CC(=O)OC5)[C@@H](O)C[C@]43O)C2)O[C@@H](C)[C@@H]1O[C@@H]1O[C@H](CO)[C@@H](O)[C@H](O)[C@H]1O	3.8	6.4	> 10	6.8
CO[C@@H]1[C@@H](O[C@@H]2O[C@H](CO[C@@H]3O[C@H](CO)[C@@H](O)[C@H](O)[C@H]3O)[C@@H](O)[C@H](O)[C@H]2O)[C@H](C)O[C@@H](O[C@H]2CC[C@@]3(C)[C@H](CC[C@@H]4[C@@H]3CC[C@]3(C)[C@@H](C5=CC(=O)OC5)[C@@H](OC(C)=O)C[C@]43O)C2)[C@@H]1OC(C)=O	2.1	5	> 10	1.6
CO[C@@H]1[C@@H](O)[C@H](O[C@H]2CC[C@@]3(C)[C@H](CC[C@@H]4[C@@H]3CC[C@]3(C)C(C5=CC(=O)OC5)=CC[C@]43O)C2)O[C@@H](C)[C@@H]1O[C@@H]1O[C@H](CO)[C@@H](O)[C@H](O)[C@H]1O	1.6	1.9	6.2	0.7
CO[C@@H]1[C@@H](O)[C@H](C)O[C@@H](O[C@H]2CC[C@@]3(C)[C@H](CC[C@@H]4[C@@H]3CC[C@]3(C)[C@@H](C5=CC(=O)OC5)[C@@H](OC(C)=O)C[C@]43O)C2)[C@@H]1OC(C)=O	0.5	0.1	0.2	0.04
CO[C@H]1[C@@H](O[C@@H]2O[C@H](CO)[C@@H](O)[C@H](O)[C@H]2O)[C@H](C)O[C@@H](O[C@H]2CC[C@@]3(C)[C@H](CC[C@@H]4[C@@H]3CC[C@]3(C)[C@@H](C5=CC(=O)OC5)[C@@H](OC(C)=O)C[C@]43O)C2)[C@@H]1OC(C)=O	0.6	0.6	2.2	0.4
CO[C@@H]1[C@@H](O)[C@H](O[C@H]2CC[C@@]3(C)[C@H](CC[C@@H]4[C@@H]3CC[C@]3(C)[C@@H](C5=CC(=O)OC5)[C@@H](OC(C)=O)C[C@]43O)C2)O[C@@H](C)[C@@H]1O[C@@H]1O[C@H](CO)[C@@H](O)[C@H](O)[C@H]1O	0.1	0.2	0.6	0.1
COc1cccc2c1C(=O)c1c(O)c3c(c(O)c1C2=O)C[C@@](O)(C(=O)CO)C[C@@H]3O[C@H]1C[C@H](N)[C@H](O)[C@H](C)O1 [DOXORUBICIN]	5	0.4	6.6	< 0.1
COc1cc([C@@H]2c3cc4c(cc3[C@@H](O[C@@H]3O[C@@H]5CO[C@@H](C)O[C@H]5[C@H](O)[C@H]3O)[C@H]3COC(=O)[C@H]23)OCO4)cc(OC)c1O [ETOPOSIDE]	> 10	7.6	> 10	0.5

— ChEMBL document CHEMBL4130533, “Cytotoxic Cardiac Glycoside Constituents of Vallaris glabra Leaves” (J Nat Prod, 2017)
